Results published in ChEMBL document CHEMBL1165873, “Synthesis and in vitro study of methylene-bis-tetrahydro[1,3]thiazolo[4,5-c]isoxazoles as potential nematicidal agents” (2010).
Values after ≈ are worked out from the molar mass of the structure shown. Active and inactive are the calls of the source. The rule behind the calls is not given here.

Tests used:
Candida albicans = experiment: Antifungal activity against Candida albicans ATCC 10231 after 48 hrs by broth dilution method; format: functional; details: ATCC 10231, 48 h
Summary of the method: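 Yeast grown 48 h at 28 °C in YPD broth (1% yeast extract, 2% peptone, 2% dextrose), centrifuged and washed twice in sterile water. Compounds dissolved in DMSO, serial twofold dilutions 120–0.9 µM in potato dextrose broth. Wells inoculated with about 10^3 cells/mL and incubated ~48–72 h at 28 °C. MIC (µM) read against controls; NCCLS broth dilution.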

Aspergillus fumigatus = experiment: Antifungal activity against Aspergillus fumigatus HIC 6094 after 48 hrs by broth dilution method; format: functional; details: HIC 6094, 48 h
Summary of the method: (§1)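 Fungi grown on potato dextrose agar for two weeks at 28 °C. Spores washed three times and resuspended in water at 10⁵ spores/mL initial inoculum. Compounds dissolved in DMSO, serial twofold dilutions 120–0.9 µM in potato dextrose broth. Wells inoculated with about 10^4 cells/mL and incubated ~48–72 h at 28 °C. MIC (µM) read against controls; NCCLS broth dilution.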

Trichophyton rubrum = experiment: Antifungal activity against Trichophyton rubrum IFO 9185 after 48 hrs by broth dilution method; format: functional; details: IFO 9185, 48 h; summary of the method: as §1
[1] = test system: Trichophyton mentagrophytes; experiment: Antifungal activity against Trichophyton mentagrophytes IFO 40996 after 48 hrs by broth dilution method; format: functional; details: IFO 40996, 48 h; summary of the method: as §1
[2] = test system: Ditylenchus myceliophagus; experiment: Nematicidal activity against Ditylenchus myceliophagus assessed as immobile nematodes after 2 days; format: functional
Caenorhabditis elegans = experiment: Nematicidal activity against Caenorhabditis elegans assessed as immobile nematodes after 2 days; format: functional, organism-based
Summary of the method: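 Worms raised on 8P plates with Na22 bacteria as food. Adults from five-day cultures suspended in water at about 100–250 nematodes/mL. 100 µL of suspension added to compound solutions at various concentrations in 24-well plates at 25 °C. Percentage of immobile worms scored after two days; LD50 derived.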

| Structure (SMILES) | MIC (Candida albicans) | MIC (Aspergillus fumigatus) | MIC (Trichophyton rubrum) | MIC [1] | Activity [2] | Activity (Caenorhabditis elegans) |
| --- | --- | --- | --- | --- | --- | --- |
| COc1ccccc1C1SC2C(=NOC2c2ccc(F)cc2)N1c1ccc(Cl)cc1 (centres undefined) | 30 µM (≈ 13.2 µg/mL) | 30 µM (≈ 13.2 µg/mL) | 30 µM (≈ 13.2 µg/mL) | 30 µM (≈ 13.2 µg/mL) |  |  |
| C[C@@H]1[C@H](O)[C@@H](C)/C=C/C=C/C=C/C=C/C=C/C=C/C=C/[C@H](O[C@@H]2O[C@H](C)[C@@H](O)[C@H](N)[C@@H]2O)C[C@@H]2O[C@](O)(C[C@@H](O)C[C@@H](O)[C@H](O)CC[C@@H](O)C[C@@H](O)CC(=O)O[C@H]1C)C[C@H](O)[C@H]2C(=O)O [AMPHOTERICIN B] | 7.5 µM (≈ 6.93 µg/mL) | 3.75 µM (≈ 3.47 µg/mL) | 3.75 µM (≈ 3.47 µg/mL) | 3.75 µM (≈ 3.47 µg/mL) |  |  |
| COc1ccc(Cc2ccc(OC)c(C3SC4C(=NOC4c4ccc(F)cc4)N3c3ccc(O)cc3)c2)cc1C1SC2C(=NOC2c2ccc(F)cc2)N1c1ccc(O)cc1 (centres undefined) | 15 µM (≈ 12.9 µg/mL) | 15 µM (≈ 12.9 µg/mL) | 7.5 µM (≈ 6.43 µg/mL) | 7.5 µM (≈ 6.43 µg/mL) | Active | Active |
| COc1ccccc1C1SC2C(=NOC2c2ccc(F)cc2)N1c1ccccc1C (centres undefined) | 60 µM (≈ 25.2 µg/mL) | 30 µM (≈ 12.6 µg/mL) | 15 µM (≈ 6.31 µg/mL) | 30 µM (≈ 12.6 µg/mL) |  |  |
| COc1ccc(Cc2ccc(OC)c(C3SC4C(=NOC4c4ccc(F)cc4)N3c3ccccc3)c2)cc1C1SC2C(=NOC2c2ccc(F)cc2)N1c1ccccc1 (centres undefined) | 30 µM (≈ 24.7 µg/mL) | 60 µM (≈ 49.5 µg/mL) | 30 µM (≈ 24.7 µg/mL) | 60 µM (≈ 49.5 µg/mL) | Active | Active |
| COc1ccccc1C1SC2C(=NOC2c2ccc(F)cc2)N1c1ccc(C)cc1 (centres undefined) | 60 µM (≈ 25.2 µg/mL) | 120 µM (≈ 50.5 µg/mL) | > 120 µM | 120 µM (≈ 50.5 µg/mL) |  |  |
| COc1ccccc1C1SC2C(=NOC2c2ccc(F)cc2)N1c1ccc([N+](=O)[O-])cc1 (centres undefined) | 30 µM (≈ 13.5 µg/mL) | 60 µM (≈ 27.1 µg/mL) | 120 µM (≈ 54.2 µg/mL) | 30 µM (≈ 13.5 µg/mL) |  |  |
| COc1ccc(Cc2ccc(OC)c(C3SC4C(=NOC4c4ccc(F)cc4)N3c3ccc(C)cc3)c2)cc1C1SC2C(=NOC2c2ccc(F)cc2)N1c1ccc(C)cc1 (centres undefined) | 7.5 µM (≈ 6.4 µg/mL) | 30 µM (≈ 25.6 µg/mL) | > 120 µM | 15 µM (≈ 12.8 µg/mL) | Active | Active |
| COc1ccc(Cc2ccc(OC)c(C3SC4C(=NOC4c4ccc(F)cc4)N3c3ccc([N+](=O)[O-])cc3)c2)cc1C1SC2C(=NOC2c2ccc(F)cc2)N1c1ccc([N+](=O)[O-])cc1 (centres undefined) | 15 µM (≈ 13.7 µg/mL) | 30 µM (≈ 27.4 µg/mL) | 30 µM (≈ 27.4 µg/mL) | 7.5 µM (≈ 6.86 µg/mL) | Active | Active |
| COc1ccc(Cc2ccc(OC)c(C3SC4C(=NOC4c4ccc(F)cc4)N3c3ccc(F)cc3)c2)cc1C1SC2C(=NOC2c2ccc(F)cc2)N1c1ccc(F)cc1 (centres undefined) | 3.75 µM (≈ 3.23 µg/mL) | 3.75 µM (≈ 3.23 µg/mL) | 3.75 µM (≈ 3.23 µg/mL) | 3.75 µM (≈ 3.23 µg/mL) | Active | Active |
| COc1ccccc1C1SC2C(=NOC2c2ccc(F)cc2)N1c1ccccc1 (centres undefined) | 120 µM (≈ 48.8 µg/mL) | > 120 µM | > 120 µM | > 120 µM |  |  |
| COc1ccc(Cc2ccc(OC)c(C3SC4C(=NOC4c4ccc(F)cc4)N3c3ccc(Cl)cc3)c2)cc1C1SC2C(=NOC2c2ccc(F)cc2)N1c1ccc(Cl)cc1 (centres undefined) | 3.75 µM (≈ 3.35 µg/mL) | 3.75 µM (≈ 3.35 µg/mL) | 3.75 µM (≈ 3.35 µg/mL) | 3.75 µM (≈ 3.35 µg/mL) | Active | Active |
| COc1ccccc1C1SC2C(=NOC2c2ccc(F)cc2)N1c1ccc(F)cc1 (centres undefined) | 120 µM (≈ 50.9 µg/mL) | 60 µM (≈ 25.5 µg/mL) | 60 µM (≈ 25.5 µg/mL) | 60 µM (≈ 25.5 µg/mL) |  |  |
| COc1ccc(Cc2ccc(OC)c(C3SC4C(=NOC4c4ccc(F)cc4)N3c3ccccc3C)c2)cc1C1SC2C(=NOC2c2ccc(F)cc2)N1c1ccccc1C (centres undefined) | 3.75 µM (≈ 3.2 µg/mL) | 3.75 µM (≈ 3.2 µg/mL) | 3.75 µM (≈ 3.2 µg/mL) | 3.75 µM (≈ 3.2 µg/mL) | Active | Active |
| COc1ccccc1C1SC2C(=NOC2c2ccc(F)cc2)N1c1ccc(O)cc1 (centres undefined) | 60 µM (≈ 25.3 µg/mL) | 60 µM (≈ 25.3 µg/mL) | > 120 µM | 60 µM (≈ 25.3 µg/mL) |  |  |
